Drawing on ChEMBL document CHEMBL1156549, “Synthesis, DNA-binding ability and evaluation of antitumour activity of triazolo[1,2,4]benzothiadiazine linked pyrrolo[2,1-c][1,4]benzodiazepine conjugates” (2008), this text covers GI50 and ΔTm for 8 compounds.

One assay deals with A2780. The assay can be described thus: Cytotoxicity against human A2780 cells after 48 hrs by sulforhodamine B assay. It is filed as functional. To be noted: A2780, 48 h. In short, it runs like this: (§1)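 Cells were grown in RPMI 1640 with 10% FBS and 2 mM L-glutamine, seeded at densities set by doubling time, and left 24 h before drug. Exposure was 48 h continuous at 0.1, 1, 10 and 100 µM, triplicate wells. Cells were fixed in cold 10% TCA for 60 min at 4 °C and stained with SRB. Bound dye was eluted with 10 mM Tris and read at 540 nm (690 nm reference). GI50 was the concentration halving net protein increase versus control.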
In general terms: Sulforhodamine B stains cellular protein and so reports cell mass.

The nature of assay [1]: Cytotoxicity against human AW13516 cells after 48 hrs by sulforhodamine B assay. It is filed as functional. In short, it runs like this: as §1
Assay [2] is described as follows: Cytotoxicity against human AW8507 cells after 48 hrs by sulforhodamine B assay. It is filed as functional. To be noted: AW8507, 48 h. In short, it runs like this:
as §1

A further assay has as its system COLO 205. The assay can be described thus: Cytotoxicity against human Colo205 cells after 48 hrs by sulforhodamine B assay. To be noted: COLO 205, 48 h. It is filed as functional. In short, it runs like this:
as §1

For another assay, the system named is MCF7. Briefly: Cytotoxicity against human MCF7 cells after 48 hrs by sulforhodamine B assay. To be noted: MCF7, 48 h. It is filed as functional. In short, it runs like this:
as §1

The next assay relates to SiHa. The assay can be described thus: Cytotoxicity against human SiHa cells after 48 hrs by sulforhodamine B assay. It is filed as functional. In short, it runs like this: as §1
The test system of the next assay is KB. The assay can be described thus: Cytotoxicity against human KB cells after 48 hrs by sulforhodamine B assay. It is filed as functional. In short, it runs like this:
as §1

The subject of the next assay is HOP-62. Briefly: Cytotoxicity against human HOP62 cells after 48 hrs by sulforhodamine B assay. It is filed as functional. To be noted: HOP-62, 48 h. In short, it runs like this:
as §1

Another assay concerns A549. The assay can be described thus: Cytotoxicity against human A549 cells after 48 hrs by sulforhodamine B assay. It is filed as functional. To be noted: A549, 48 h. In short, it runs like this: as §1
A further assay relates to ZR-75-1. The assay can be described thus: Cytotoxicity against human Zr-75-1 cells after 48 hrs by sulforhodamine B assay. It is filed as functional. To be noted: ZR-75-1, 48 h. In short, it runs like this: as §1
Assay [3] relates to DNA. Briefly: Binding affinity to calf thymus DNA at pH 7.0 at 20 uM after 18 hrs by thermal denaturation assay. To be noted: Bos taurus. It is filed as nucleic-acid assay.
The test system of the next assay is PC-3. The assay can be described thus: Cytotoxicity against human PC3 cells after 48 hrs by sulforhodamine B assay. It is filed as functional. To be noted: PC-3, 48 h. In short, it runs like this: as §1
Assay [4] concerns DNA. Briefly: Binding affinity to calf thymus DNA at pH 7.0 at 20 uM after 36 hrs by thermal denaturation assay. It is filed as nucleic-acid assay. To be noted: Bos taurus.

By GI50 is commonly meant the concentration at which growth is held to half of that of the control. Take `COc1cccc2c1C(=O)c1c(O)c3c(c(O)c1C2=O)C[C@@](O)(C(=O)CO)C[C@@H]3O[C@H]1C[C@H](N)[C@H](O)[C@H](C)O1` [DOXORUBICIN]: the GI50 in the assay on A2780 was 160 nM; in assay [1], 100 nM; in assay [2] it was 170 nM; in the assay with COLO 205, 140 nM; in the assay with MCF7, 170 nM; with SiHa, 180 nM. Besides, the GI50 came to 1720 nM in the assay with KB and 140 nM with HOP-62.
One may read the ΔTm as the change in melting temperature against a reference sample. For `COc1cc2c(cc1OCCCCSc1nnc3n1S(=O)(=O)c1ccccc1N3C)N=C[C@@H]1CCCN1C2=O`, the GI50 in the assay with A549 came to 2280 nM; in the assay on A2780 it was 2170 nM; in the assay with ZR-75-1, 25.9 µM; in [1], 26600 nM; in [2], 2290 nM; in the assay with COLO 205, 2110 nM. In addition, the GI50 in the assay with PC-3 turned out to be 25.5 µM; with MCF7, 2290 nM; in the assay on SiHa, 27000 nM; in the assay on KB, 26400 nM. For the same compound, the results for the ΔTm in the assay on DNA [3] and in the assay with DNA [4] were 0.5 °C and 0.7 °C, respectively.
For `COc1cc2c(cc1OCCCCSc1nnc3n1S(=O)(=O)c1ccccc1N3c1ccccc1)N=C[C@@H]1CCCN1C2=O`, the GI50 with A549 worked out at 29700 nM; in the assay with A2780, 2270 nM; in [1], 1980 nM; in [2], 25800 nM; in the assay on PC-3, 28.8 µM. In addition, the ΔTm in the assay with DNA [3] came out at 0.6 °C; with DNA [4], 0.7 °C.
On to `COc1cc2c(cc1O)N=C[C@@H]1CCCN1C2=O`, for which the shift in melting temperature (ΔTm) with DNA [3] and in the assay on DNA [4] was 0.7 °C each time.
On to `COc1cc2c(cc1OCCCCCSc1nnc3n1S(=O)(=O)c1ccccc1N3C)N=C[C@@H]1CCCN1C2=O`, for which the GI50 was 2450 nM with A549; 1920 nM with A2780; 28.5 µM in the assay with ZR-75-1; 1950 nM in assay [1]; 220 nM in assay [2]; 2190 nM in the assay with COLO 205. The GI50 in the assay with PC-3 was 25.5 µM; in the assay on SiHa, 27900 nM; with KB it was 25600 nM. For the same compound, the ΔTm in the assay with DNA [3] amounted to 2.4 °C; in the assay with DNA [4], 2.6 °C.
Take `COc1cc2c(cc1OCCCSc1nnc3n1S(=O)(=O)c1ccccc1N3C)N=C[C@@H]1CCCN1C2=O`: the GI50 came to 2290 nM with A549; 1830 nM in the assay on A2780; 2.19 µM in the assay on ZR-75-1; 2240 nM in assay [1]; 2240 nM in assay [2]; 1930 nM with COLO 205. For the same compound, the GI50 in the assay on PC-3 was 2.15 µM; in the assay with MCF7, 2060 nM; with SiHa, 2120 nM; in the assay with KB, 2380 nM; with HOP-62, 2130 nM. The ΔTm in the assay on DNA [3] is 1.5 °C; in the assay with DNA [4] it was 1.7 °C.
Take `COc1cc2c(cc1OCCCSc1nnc3n1S(=O)(=O)c1ccccc1N3c1ccccc1)N=C[C@@H]1CCCN1C2=O`: the concentration for 50% growth inhibition (GI50) in the assay on A2780 came out at 30000 nM; with ZR-75-1, 26 µM. Also, the ΔTm with DNA [3] is 1.2 °C; in the assay with DNA [4], 1.5 °C.
As to `COc1cc2c(cc1OCCCCCSc1nnc3n1S(=O)(=O)c1ccccc1N3c1ccccc1)N=C[C@@H]1CCCN1C2=O`, the GI50 with A549 turned out to be 30300 nM; in the assay on A2780, 2010 nM; in the assay on ZR-75-1, 24 µM; in [1] it was 1780 nM; in assay [2], 2480 nM; in the assay with COLO 205 it was 25600 nM. For the same compound, the 50% growth inhibitory concentration (GI50) was 2.4 µM with PC-3, 2300 nM in the assay with SiHa, 2460 nM in the assay with KB and 2350 nM in the assay on HOP-62. For the same compound, the results for the thermal shift (ΔTm) in the assay on DNA [3] and in the assay with DNA [4] were 1.3 °C and 1.5 °C, respectively.
